# Experimental data from different studies.
# Protocols differ between the studies behind these lines.
SMILES,assay,system,conditions,pKa
C=CC(=O)N(C)CCOc1c(N)ncnc1-c1cc(F)cc(NC(=O)c2ccc(C3CC3)cc2F)c1C,,,,4.1
CC#Cc1cncc(-c2ccc3c(c2)[C@@]2(N=C(C)C(N)=N2)[C@]2(CC[C@H](OC)CC2)C3)c1,,,,6.4
Cc1cnc(N2CC3(CCOCC3)C2)c(C(=O)Nc2ccc(C(=O)N3CCc4cc(C(=O)Nc5c(C)cccc5F)sc4-c4ccccc43)cc2)c1,,,,4.8
CC(C)CC(=O)N1CCC[C@H](COc2cccc3c2C(N)=NS(=O)(=O)N3)C1,,,,6.31
COc1ccccc1Oc1c(NS(=O)(=O)c2ccc(C(C)(C)C)cc2)nc(-c2ncccn2)nc1OCCO,,,,5.11
COc1ccc(S(=O)(=O)N/N=C/c2cccc(C(=O)O)c2)cc1OC,,aqueous buffer,,6.69
CS(=O)(=O)N1CCN(Cc2cc3nc(-c4cccc5[nH]ncc45)nc(N4CCOCC4)c3s2)CC1,,,,4.24
O=C1c2c(O)cc(O)cc2O[C@H](c2cc(O)c(O)c(O)c2)[C@H]1O,absorbance,aqueous buffer,pH 3.1,7.9
COC(=O)c1ccc(/C=N/NS(=O)(=O)c2ccc(OC)c(OC)c2)cc1,,aqueous buffer,,6.86
COc1cccc(C=CCC(=O)O)c1OC,,,,~4.2
Cc1cc(Cl)cc(S(C)(=O)=O)c1NC(=O)c1cc(Br)nn1-c1ncccc1Cl,potentiometric,,,8.95
CCn1c(C(=O)N(C2CC2)C2CC2)cc2c3c(ncn3C)c(Nc3cc(C)n(C)n3)nc21,,,,4
CC(C)(C)CCN1CC2C(CNC(=O)c3cc(Cl)cc(Cl)c3)C2C1 (stereo not shown),,,,8.1
